# Reference: the EternaBench riboswitch data
# Key:
# MS2 coat protein [1] = assay: apparent Kd, MS2 coat protein; higher = weaker binding; RNA-MaP array
# In short: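 Sequenced DNA templates on an Illumina sequencing chip were transcribed into the designed RNAs. These were incubated at room temperature in Tris-HCl pH 7.5 buffer containing KCl, MgCl2, BSA, DTT, tRNA and Tween20 with fluorescently labeled MS2 coat protein at 1.5 nM to 3 μM, with or without input ligand. Apparent Kd is the median of binding-curve fits per cluster, and designs with fewer than 10 clusters measured were excluded.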
# MS2 coat protein [2] = assay: apparent Kd, MS2 coat protein; higher = weaker binding; RNA-MaP array; FMN 200 µM where present
# In short: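 The apparent Kd is the median of filtered binding-curve fits, one per cluster, to green signal normalised to red-channel RNA signal and control-cluster median Fmax. The clusters were on Illumina sequencing chips, and stalled E. coli RNA polymerase had transcribed the designs on them. Titration used SNAP-549-labelled MS2 coat protein from 0.7 or 1.5 nM, doubling to 3 µM, without and then with constant ligand, in 100 mM Tris-HCl pH 7.5, 80 mM KCl, 4 mM MgCl2, BSA, DTT, yeast tRNA and Tween-20.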
# [3] = designed as: ON switch for flavin mononucleotide, no ligand
# [4] = ligand present: flavin mononucleotide, designed as: ON switch for flavin mononucleotide
# [5] = designed as: OFF switch for flavin mononucleotide, no ligand
# [6] = ligand present: flavin mononucleotide, designed as: OFF switch for flavin mononucleotide
# [7] = designed as: ON switch for theophylline, no ligand
# [8] = ligand present: theophylline, designed as: ON switch for theophylline
# [9] = designed as: OFF switch for tryptophan, no ligand
# [10] = ligand present: tryptophan, designed as: OFF switch for tryptophan
sequence,measurement,setting,value
CCGCCACGUCAAGGAUAUGCACGGGAGCCCGUAGCAGAAGGUGAGGCGAACGCCAUCCCACAUGAGGAUCACCCAUGUACGGGC,apparent Kd,MS2 coat protein [1]; [3],786 nM
same,apparent Kd,MS2 coat protein [1]; [4],202 nM
GAUUGAGUUCUAGGAUAUCCAGAGCGGCGUGGGACAUGAGGAUCACCCAUGUGCUCUAUGAUCAUGGAGAAGGAGAACCCCGUU,apparent Kd,MS2 coat protein [1]; [5],37.3 nM
same,apparent Kd,MS2 coat protein [1]; [6],46 nM
GUCAGGUGGACAGGAUAUCGUGCUCGUAGACAUGAGGAUCACCCAUGUUCGCUCUUCUUCGGCAUCGAGAAGGGUCUCCAAUCU,apparent Kd,MS2 coat protein [1]; [5],34.8 nM
same,apparent Kd,MS2 coat protein [1]; [6],35.8 nM
AUGCGCUAUAUGGAUACCAGUAUGAUAAUUGACAUGAGGAUCACCCAUGUGAGCUCUACCUACCCUUGGCAGCCAACCCUAUUUG,apparent Kd,MS2 coat protein [1]; [7],21.9 nM
same,apparent Kd,MS2 coat protein [1]; [8],22.9 nM
ACAUGAGGAUCACCCAUGUUCACGGUUCACGAAGUCUAAAGCUAGGAUAUCAUUGGGUGGGCGCAUGAGAAGGAGCUUCCCGUA,apparent Kd,MS2 coat protein [1]; [3],70.1 nM
same,apparent Kd,MS2 coat protein [1]; [4],44.3 nM
AACUGGAAGGAAGGAUAUUCAACCACGAUCAGUGCCAAGCACAUGAGGAUCACCCAUGUUGUCCUGAAGAAGGUCCUAUGUCAA,apparent Kd,MS2 coat protein [1]; [5],16.3 nM
same,apparent Kd,MS2 coat protein [1]; [6],11.5 nM
AUCAGUCAAGAAGGAUAUGCAAUAUCCUGGCACGUAGACAUGAGGAUCACCCAUGUGCAGGCUAAGCAGAAGGUCUUAGAAGGU,apparent Kd,MS2 coat protein [1]; [5],16 nM
same,apparent Kd,MS2 coat protein [1]; [6],9.8 nM
CCUGAACGGGACAUGAGGAUCACCCAUGUAUGAGACUCAAAGAAGGAUAUCUUACAUACAGUUCGAGAGAAGGUCUAGCAAACG,apparent Kd,MS2 coat protein [1]; [5],86.5 nM
same,apparent Kd,MS2 coat protein [1]; [6],54.9 nM
GGCGCGGCAGGAUAUGGAUGACGUGACAUGAGGAUCACCCAUGUGCUUAGAUCAUUCGUACCAGAAGGGCCCGCAG,apparent Kd,MS2 coat protein [1]; [5],4.29 nM
same,apparent Kd,MS2 coat protein [1]; [6],4.3 nM
AUUAGGCUGCAGGAUAUGAAUCAUGUAACAAUUUCAGAAGGGCAUACAUGAGGAUCACCCAUGUAGUGAUCCGC,apparent Kd,MS2 coat protein [1]; [5],109 nM
same,apparent Kd,MS2 coat protein [1]; [6],220 nM
GUCUUGUAAGGAUAUGAUCAGUAGGAAAGAUGGCAGCAUCAUCAGAAGGUACAUGAGGAUCACCCAUGUUGUGA,apparent Kd,MS2 coat protein [1]; [5],17 nM
same,apparent Kd,MS2 coat protein [1]; [6],22.9 nM
CACCCUAAAGGAUAUACAGCAUAGAAAACGGGUAAGUCUAAACAUGAGGAUCACCCAUGUAGAAGGUUAGAAUU,apparent Kd,MS2 coat protein [1]; [5],14.8 nM
same,apparent Kd,MS2 coat protein [1]; [6],14.5 nM
CAAUGGCAGUUGCAGGAUAUUCGGCCGGACACAUGAGGAUCACCCAUGUAGGUUCUCCCAUGGAUGAAGAAGGGCACAACAGAAAC,apparent Kd,MS2 coat protein [1]; [3],134 nM
same,apparent Kd,MS2 coat protein [1]; [4],66.4 nM
UACUCGACUUAGAAGGGUUUGUGGACAGCCAGUGGCGUGCGUACAUGAGGAUCACCCAUGUCUCAACAGGAUAUAAGCAUUAGC,apparent Kd,MS2 coat protein [1]; [5],35 nM
same,apparent Kd,MS2 coat protein [1]; [6],27 nM
CUGAGGUUAGGAUAUCUUCUGUUAUCUUCACGAUGAUAAACAGAGAAGGAACAUGAGGAUCACCCAUGUGGUCU,apparent Kd,MS2 coat protein [1]; [5],135 nM
same,apparent Kd,MS2 coat protein [1]; [6],99.8 nM
UAAAUCUUACAACACAUGAGGAUCACCCAUGUACGGGCGGGAUAGGAUAUCGAAAUGGUCUCAAACGAGAAGGAUCCUUCUUAU,apparent Kd,MS2 coat protein [1]; [3],46.7 nM
same,apparent Kd,MS2 coat protein [1]; [4],27.8 nM
GGUGAAUUAGUGAGGAUAUGAUAGACAAACAAAAUACAGAAGGCACAUGAGGAUCACCCAUGUGACGGAGAGAA,apparent Kd,MS2 coat protein [1]; [5],6.31 nM
same,apparent Kd,MS2 coat protein [1]; [6],5.93 nM
GGGCGACAUGAGGAUCACCCAUGUGUCGAUACCAGUAUGAAUUUCUACCCUUGGCAGCGACGACACGGUUAUUUGUGCACUUCGA,apparent Kd,MS2 coat protein [1]; [7],81.8 nM
same,apparent Kd,MS2 coat protein [1]; [8],200 nM
AAAAGGAUGAUAGGAUAUCAUAACAUGAGGAUCACCCAUGUACAGACGCAACGCUAAACUAGACAUGAGAAGGAUCACAAAACA,apparent Kd,MS2 coat protein [1]; [3],179 nM
same,apparent Kd,MS2 coat protein [1]; [4],82.2 nM
UGGUGCCCUGUAUACAUUGUAAUCCUAAUGCGAGGACCGGUACGGCCGCCACUCGUUGCGGAACAUGAGGAUCACCCAUGUAACA,apparent Kd,MS2 coat protein [1]; [9],18.3 nM
same,apparent Kd,MS2 coat protein [1]; [10],16.6 nM
ACAUGAGGAUCACCCAUGUUGAACUACCAUCGAGGACCGGUACGGCCGCCACUCGCGUUCUCCUUAGCAUCAAGGUCCGCGAAAC,apparent Kd,MS2 coat protein [1]; [9],13.3 nM
same,apparent Kd,MS2 coat protein [1]; [10],12.7 nM
GGUCUGCCAUUUCAGGAUAUGCUCAGUGCAACAUGAGGAUCACCCAUGUCAGGCUCGAACGACUCGCAGAAGGGAAGUCACGGAUG,apparent Kd,MS2 coat protein [1]; [3],102 nM
same,apparent Kd,MS2 coat protein [1]; [4],61.4 nM
GGACAACAUGAGGAUCACCCAUGUGAGAAGUGCAAAGGAUAUCGCAGAAGUGAUAACGAACGAGAAGGUUGCCUCU,apparent Kd,MS2 coat protein [1]; [3],23.6 nM
same,apparent Kd,MS2 coat protein [1]; [4],10.1 nM
ACACGCUAAGGAUAUACAUGAGGAUCACCCAUGUUAAAAGUUAAAUAGGAAUGAUACCGUAGAAGGUAGGAUGA,apparent Kd,MS2 coat protein [1]; [5],13.2 nM
same,apparent Kd,MS2 coat protein [1]; [6],11.4 nM
UCAGUUCAAGGAUAUACAUGAGGAUCACCCAUGUACCGCAAUGUAGAAAAGUGACGUAGUAGAAGGUGAAACGA,apparent Kd,MS2 coat protein [1]; [5],23.6 nM
same,apparent Kd,MS2 coat protein [1]; [6],21 nM
UCACUACAGUAGAAGGUAGGUACAUGAGGAUCACCCAUGUGGUAGGGAGAUUUACACUGUUUCGCUAAGGAUAUACUGGCCAAU,apparent Kd,MS2 coat protein [1]; [5],207 nM
same,apparent Kd,MS2 coat protein [1]; [6],125 nM
AGUAAAAGAGGAUAUACAUGAGGAUCACCCAUGUUGGCGCAGACAAUCGAUGCAUCGAGUAGAAGGCUUUCAAU,apparent Kd,MS2 coat protein [1]; [5],21.3 nM
same,apparent Kd,MS2 coat protein [1]; [6],17.1 nM
CGCAACUCUUCACAUGUAAACAUGAGGAUCACCCAUGUAAUGAGAAGGAGGAAGAAGAGAGAUUCCUAGGAUAUCAGAGUUGCG,apparent Kd,MS2 coat protein [2]; [5],6.83 nM
same,apparent Kd,MS2 coat protein [2]; [6],6.52 nM
UGUCGGAGCAGAGGAUAUUACAUGAGGAUCACCCAUGUAUAAAAUGGAAGCUGGAAACAGCAAUGUAAGAAGGCUGCUCCGACA,apparent Kd,MS2 coat protein [2]; [5],61.2 nM
same,apparent Kd,MS2 coat protein [2]; [6],288 nM
UGUCGGAGCAGAGGAUAUUACAUGAGGAUCACCCAUGUAUGAACCAAUAGCUGGAAACAGCAAUGUAAGAAGGCUACUCCGACA,apparent Kd,MS2 coat protein [2]; [5],5.41 nM
same,apparent Kd,MS2 coat protein [2]; [6],31.4 nM
ACAUGAGGAUCACCCAUGUUAAACGAGGAUAUUUGACUGCACAUGAGGUUCACCCAUGUCCUGCCGAAGAAGGUGUGAAUAAUU,apparent Kd,MS2 coat protein [2]; [3],33.9 nM
same,apparent Kd,MS2 coat protein [2]; [4],32.6 nM
CAUCAGGUACGAGGAUAUCCGCGAUCUCUUCGAGGAGAAGGCGUACAUGAGGAUCACCCAUGUGGGCGAGGCAGACGAAGUCUG,apparent Kd,MS2 coat protein [2]; [5],96.3 nM
same,apparent Kd,MS2 coat protein [2]; [6],60.9 nM
UGUCGUGUUCGAGGAUAUGAAACUAGGCCGGGCACUGUACACCCGCCUGUCUCAGAAGGCGGACAUGAGGAUCACCCAUGUAAA,apparent Kd,MS2 coat protein [2]; [5],294 nM
same,apparent Kd,MS2 coat protein [2]; [6],22.1 nM
GUCGGAAACGACAAGUAGCAAUCGGAGGAUAUUCAUGGAAACAUGAGGAUCACCCAUGUAAAUUGGGAGAAGGCCGAUUGCUAC,apparent Kd,MS2 coat protein [2]; [3],1220 nM
same,apparent Kd,MS2 coat protein [2]; [4],93.6 nM
GUAGAGUAAGGAUAUACAGAAUAGGAUAGAAUGGUUAGAAUGUAGAAGGUACAUGAGGAUCACCCAUGUAAUGU,apparent Kd,MS2 coat protein [2]; [5],19.7 nM
same,apparent Kd,MS2 coat protein [2]; [6],18.4 nM
CGCGAACAGGCUAACAUGAGGAUCACCCAUGUGGACUCAUGGUAGGAUAUCGGGAAGGAGGAAACCGAGAAGGGCCGGUGAGCU,apparent Kd,MS2 coat protein [2]; [3],65.6 nM
same,apparent Kd,MS2 coat protein [2]; [4],86.5 nM
UACGGACAUGAGGAUCACCCAUGUGAGGAUAUCGAUAACGAUAGCAUAAUAUAAUCGGCGAGAAGGCACAGCGU,apparent Kd,MS2 coat protein [2]; [5],32.7 nM
same,apparent Kd,MS2 coat protein [2]; [6],40.9 nM
AUUUAACCCAGCGGUGCUGAUGCACAUGAGGAUCACCCAUGUAGAAGGCAGCUAGACACUUAAGCUGAGGAUAUACAUGUAAGA,apparent Kd,MS2 coat protein [2]; [5],15.6 nM
same,apparent Kd,MS2 coat protein [2]; [6],63.3 nM
UGAUCUAUGUAGAAGGCCCAUAUCUAUAUUUAGGGAGGAUAUACAUGAGGAUCACCCAUGUAUAGAGCUAGUGGACUGGUCACC,apparent Kd,MS2 coat protein [2]; [5],37.7 nM
same,apparent Kd,MS2 coat protein [2]; [6],48.1 nM
GGGUGGCGUAGAGGAUAUGUGUUACAUGAGGAUCACCCAUGUGCAUAUGAUGUUCGUGUGUAUGCAUAGAAGGCUACGUCGCUA,apparent Kd,MS2 coat protein [2]; [3],222 nM
same,apparent Kd,MS2 coat protein [2]; [4],125 nM
GUGCCUUGGGAGAAGGCAGCAUGCAAAGCAUUCUGAGGAUAUUCAUACCGGAAACGGACAUGAGGAUCACCCAUGUGGCACAAA,apparent Kd,MS2 coat protein [2]; [3],1470 nM
same,apparent Kd,MS2 coat protein [2]; [4],72.1 nM
ACACACCCAUGAGGUCCCUCCACAUGAGGAUCACCCAUGUGCAGAAGGUACGGCACGGUGUGCGGUAAGGAUAUGUACAAGUAA,apparent Kd,MS2 coat protein [2]; [5],6.08 nM
same,apparent Kd,MS2 coat protein [2]; [6],7.71 nM
AGCUACGUUUCGUAGCAGUGUCAUCGAGAAGGCUCAUAUACAUGAGGAUCACCCAUGUUUUCAUGGGAGGAUAUCGAUGAUACA,apparent Kd,MS2 coat protein [2]; [3],108 nM
same,apparent Kd,MS2 coat protein [2]; [4],8.76 nM
CCGGAAACGGGUAGCUGACAUGAGGAUCACCCAUGUGAAUCUGAGGAUAUGGAUCCUAAUUGGAUCCAGAAGGCAGUCAGCUAC,apparent Kd,MS2 coat protein [2]; [3],615 nM
same,apparent Kd,MS2 coat protein [2]; [4],61.4 nM
CGGUGUCAUGUAAGGAUAUCGCAUCCCAGCGGAUACGAGAAGGUACAUGAGGAUCACCCAUGUACGAUAAAAUA,apparent Kd,MS2 coat protein [2]; [5],14.3 nM
same,apparent Kd,MS2 coat protein [2]; [6],17.5 nM
